A number with no mark means an inactive call.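 The calls were made as follows: active = signal-lowering compounds whose fitted half-effect concentration is no more than twice the top tested dose; inconclusive = flat curve with 30 to 70% inhibition, or poor fit; inactive = the rest.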

The nature of the assay: quencher artefacts in RAD54 branch migration readout – biochemical, Cy5 label, cherry-picked samples, artefact control for RAD54 inhibitor project, dose response (AID 651651). To be noted: Cy5 DNA fluorescence quench counter-screen; series mostly up to 50 µM; activity change, negative = inhibition: at the top concentration. In outline: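 assay system = human RAD54 enzyme | quantity = 30 nM RAD54 in the enzyme mix | buffer or medium = 25 mM Tris pH 7.5, 3 mM MgCl2, 2 mM ATP | also added = branched DNA substrate labelled with Cy5 and BHQ quencher | doses = pinned compound dose series | timing = 60 min reaction, room temperature | signal = fluorescence of the Cy5-labelled DNA substrate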
With `COc1ccc(CN(C)C[C@@H]2Oc3ccc(NC(=O)Nc4ccc5c(c4)OCO5)cc3C(=O)N([C@@H](C)CO)C[C@H]2C)cc1`, the “activity change, negative = inhibition” value is -2.31%.

For the compound `C[C@H]1CN([C@@H](C)CO)C(=O)c2cc(NS(=O)(=O)c3cccs3)ccc2O[C@@H]1CN(C)C(=O)Nc1cccc2ccccc12`, the “activity change, negative = inhibition” value was -11%.

For the compound `C[C@@H]1CN([C@@H](C)CO)C(=O)c2cc(NS(=O)(=O)c3cccs3)ccc2O[C@@H]1CN(C)C(=O)Nc1cccc2ccccc12`, the “activity change, negative = inhibition” value is 2.94%. In the case of `Cc1noc(C)c1NC(=O)N(C)C[C@H]1Oc2c(NC(=O)Nc3ccc(C(F)(F)F)cc3)cccc2C(=O)N([C@@H](C)CO)C[C@H]1C`, the “activity change, negative = inhibition” value was 4.92%. With `O=C(C[C@@H]1C[C@H]2c3cc(NC(=O)CC4CC4)ccc3O[C@H]2[C@@H](CO)O1)NCc1ccc(Cl)cc1`, the “activity change, negative = inhibition” value is -16.4%. Then `COc1ccc(S(=O)(=O)N(C)C[C@@H]2Oc3ccc(NC(=O)Nc4ccc(C(F)(F)F)cc4)cc3C(=O)N([C@H](C)CO)C[C@H]2C)cc1`, with -12.7%; and `C[C@@H]1CN([C@H](C)CO)C(=O)c2cc(NC(=O)Nc3ccc4c(c3)OCO4)ccc2O[C@H]1CN(C)C(=O)Nc1cccc2ccccc12`, with 0.117% [at 46 µM]; and `C[C@H]1CCCCO[C@@H](CN(C)C(=O)Nc2ccc3c(c2)OCO3)[C@@H](C)CN([C@@H](C)CO)C(=O)c2cc(NC(=O)Nc3ccc(C(F)(F)F)cc3)ccc2O1`, with -9.86%.

Take `CO[C@@H]1CN(C)C(=O)c2ccc(NC(C)=O)cc2OC[C@@H](C)N(C(=O)c2ccccn2)C[C@H]1C`: the “activity change, negative = inhibition” value was -8.93% [at 46 µM].

Take `COCC(=O)Nc1ccc2c(c1)[C@H]1C[C@@H](CC(=O)NCc3ccccc3F)O[C@H](CO)[C@H]1O2`: the “activity change, negative = inhibition” value is -6.26%. `C[C@@H]1CN([C@@H](C)CO)C(=O)c2cc(C3=CCCC3)cnc2O[C@@H]1CN(C)C(=O)Nc1ccc(F)cc1`: the “activity change, negative = inhibition” value is -6.79%.

As for `CO[C@@H]1CN(C)C(=O)c2cc(NC(C)=O)ccc2OC[C@H](C)N(Cc2ccccc2C(=O)O)C[C@@H]1C`, the “activity change, negative = inhibition” value was -1.33%. Then `CN(C)CC(=O)Nc1ccc2c(c1)[C@@H]1C[C@H](CC(=O)NC3CCCCC3)O[C@@H](CO)[C@@H]1O2`, with -8.2%; and `Cc1ccc(S(=O)(=O)N(C)C[C@@H]2Oc3ccc(NC(=O)NC(C)C)cc3C(=O)N([C@H](C)CO)C[C@H]2C)cc1`, with -17.6%; and `CN(C)c1ccc2c(c1)[C@@H]1C[C@@H](CC(=O)NCCN3CCCCC3)O[C@H](CO)[C@@H]1O2`, with -12.3%.

On to `CC(C)NC(=O)Nc1ccc2c(c1)C(=O)N([C@H](C)CO)C[C@@H](C)[C@H](CN(C)S(=O)(=O)c1ccc(Cl)cc1)O2`, for which the “activity change, negative = inhibition” value was -6.47%.

Regarding `COc1ccc(S(=O)(=O)N(C)C[C@@H]2Oc3ccc(NC(=O)Nc4ccccc4)cc3CC(=O)N([C@@H](C)CO)C[C@@H]2C)cc1`, the “activity change, negative = inhibition” value was 4.69%. Next, `COc1ccccc1CNC(=O)C[C@H]1C[C@@H]2c3cc(NC(=O)c4cccnc4)ccc3O[C@@H]2[C@H](CO)O1`: -9.59%; `COc1ccc(CN(C)C[C@@H]2Oc3ccc(NC(=O)NC(C)C)cc3C(=O)N([C@@H](C)CO)C[C@H]2C)cc1`: 5.61%; `COc1ccc(-c2ccc3c(c2)O[C@H](CN(C)C(C)=O)[C@H](C)CN([C@@H](C)CO)S3(=O)=O)cc1`: -7.1%.

With `COc1ccc(CN(C)C[C@@H]2Oc3ccc(NC(=O)Nc4ccc(OC)cc4)cc3C(=O)N([C@@H](C)CO)C[C@H]2C)cc1`, the “activity change, negative = inhibition” value was -9.24%. Then `COc1ccc(CN(C)C[C@@H]2Oc3ccc(NC(=O)Nc4ccc(F)cc4)cc3C(=O)N([C@@H](C)CO)C[C@H]2C)cc1`, with -1.07%.

`C[C@H]1CN([C@@H](C)CO)C(=O)Cc2cc(NC(=O)Nc3cccc4ccccc34)ccc2O[C@H]1CN(C)S(=O)(=O)c1ccc(Cl)cc1`: the “activity change, negative = inhibition” value is -1.16% [at 46 µM]. Then `CN1CCN(C(=O)C[C@H]2C[C@@H]3c4cc(NC(=O)Cc5ccncc5)ccc4O[C@@H]3[C@@H](CO)O2)CC1`, with -3.75%. Then `COc1ccc(S(=O)(=O)N(C)C[C@@H]2Oc3ccc(NC(=O)Nc4ccc5c(c4)OCO5)cc3C(=O)N([C@@H](C)CO)C[C@H]2C)cc1`, with 2.06%; and `COc1ccc(CN(C)C[C@@H]2Oc3ccc(NC(=O)Nc4ccc5c(c4)OCO5)cc3C(=O)N([C@H](C)CO)C[C@H]2C)cc1`, with -3.25%.

Take `COc1ccc(NC(=O)Nc2ccc3c(c2)CC(=O)N([C@H](C)CO)C[C@H](C)[C@H](CN(C)S(=O)(=O)c2ccc(OC)cc2)O3)cc1`: the “activity change, negative = inhibition” value is 0.589%. Then `COc1ccc(S(=O)(=O)N(C)C[C@@H]2Oc3ccc(NC(=O)Nc4c(C)noc4C)cc3CC(=O)N([C@@H](C)CO)C[C@@H]2C)cc1`, with -4.66%. Then `CN(C)c1ccc2c(c1)[C@@H]1C[C@H](CC(=O)NCCN3CCCCC3)O[C@H](CO)[C@@H]1O2`, with -7.07%; and `COc1ccccc1CNC(=O)C[C@@H]1C[C@@H]2c3cc(NC(=O)CN(C)C)ccc3O[C@@H]2[C@@H](CO)O1`, with 4.27%.

The values are drawn from PubChem BioAssay AID651651 (Broad Institute, 2012).
